{"source": "ChEMBL document CHEMBL2417498", "about": "“Design and synthesis of 6,7-methylenedioxy-4-substituted phenylquinolin-2(1H)-one derivatives as novel anticancer agents that induce apoptosis with cell cycle arrest at G2/M phase” (Bioorg Med Chem, 2013)", "key": {"HL-60 [1]": {"test_system": "HL-60", "experiment": "Cell cycle arrest in human HL60 cells assessed as accumulation at G0/G1 phase at 1 uM after 24 hrs by propidium iodide staining-based FACS analysis (reference value: 39.80%)", "type": "functional"}, "SK-OV-3": {"test_system": "SK-OV-3", "experiment": "Cytotoxicity against human SKOV3 cells after 48 hrs by MTT assay", "type": "functional, cell-based", "conditions": "SK-OV-3, 48 h", "how_it_was_run": "(§1)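 Log-phase tumour cells grown in RPMI-1640 with 10% FBS, penicillin/streptomycin and 1% L-glutamine at 37 °C, 5% CO2. Cells treated with vehicle or a range of concentrations for 48 h. Growth measured by MTT reduction, absorbance at 570 nm. IC50 is the concentration giving 50% proliferation inhibition, from 3 independent experiments.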"}, "HL-60 [2]": {"test_system": "HL-60", "experiment": "Induction of apoptosis in human HL60 cells assessed as chromatin condensation at 0.25 to 1 uM after 24 hrs by Hoechst 33258 staining-based microscopy", "type": "functional, cell-based", "how_it_was_run": "(§2)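 HL-60 seeded at 1×10⁵ cells/well, treated 24 h with 0.25, 0.5 or 1.0 µM; nuclei stained 10 min with 5 µg/mL Hoechst 33258, PBS-washed twice, fixed 10 min in 4% PFA at 25 °C; apoptotic morphology imaged by fluorescence microscopy against 0.1% DMSO-treated cells.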"}, "[3]": {"experiment": "Cell cycle arrest in human H460 cells assessed as accumulation at G2/M phase at 1 uM after 24 hrs by propidium iodide staining-based FACS analysis (reference value: 10.73%)", "type": "functional", "conditions": "NCI-H460", "how_it_was_run": "(§3)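 H460 cells treated 24 h with 1.0, 2.5 or 5.0 µM; washed in PBS, fixed overnight in 70% ice-cold ethanol at −20 °C, stained 30 min in the dark with 0.1% Triton X-100, 0.2 mg/mL RNase and 20 µg/mL propidium iodide; DNA content by flow cytometry, phase distribution from histogram modelling.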"}, "HL-60 [4]": {"test_system": "HL-60", "experiment": "Cell cycle arrest in human HL60 cells assessed as accumulation at S phase at 0.25 uM after 24 hrs by propidium iodide staining-based FACS analysis (reference value: 49.69%)", "type": "functional"}, "NCI-H460 [5]": {"test_system": "NCI-H460", "experiment": "Induction of apoptosis in human H460 cells assessed as appearance of nuclear fragmentation at 1 to 5 uM after 24 hrs by Hoechst 33258 staining-based microscopy", "type": "functional, cell-based", "how_it_was_run": "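H460 plated at 5×10⁴ cells/well and incubated 24 h with 1.0, 2.5 or 5.0 µM; stained with 5 µg/mL Hoechst 33258 for 10 min, washed twice in PBS, fixed in 4% paraformaldehyde 10 min at 25 °C; nuclei scored for chromatin condensation, fragmentation and apoptotic bodies by fluorescence microscopy; 0.1% DMSO control.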"}, "HL-60 [6]": {"test_system": "HL-60", "experiment": "Cell cycle arrest in human HL60 cells assessed as accumulation at sub G1 phase at 0.25 uM after 24 hrs by propidium iodide staining-based FACS analysis (reference value: 0.35%)", "type": "functional"}, "[7]": {"experiment": "Cytotoxicity against human 2774 cells after 48 hrs by MTT assay", "type": "functional, cell-based"}, "[8]": {"experiment": "Cell cycle arrest in human H460 cells assessed as accumulation at S phase at 5 uM after 24 hrs by propidium iodide staining-based FACS analysis (reference value: 43.08%)", "type": "functional", "conditions": "NCI-H460", "how_it_was_run": "as §3"}, "[9]": {"experiment": "Cell cycle arrest in human H460 cells assessed as accumulation at G2/M phase at 5 uM after 24 hrs by propidium iodide staining-based FACS analysis (reference value: 10.73%)", "type": "functional", "conditions": "NCI-H460", "how_it_was_run": "as §3"}, "HL-60 [10]": {"test_system": "HL-60", "experiment": "Cell cycle arrest in human HL60 cells assessed as accumulation at S phase at 0.5 uM after 24 hrs by propidium iodide staining-based FACS analysis (reference value: 49.69%)", "type": "functional"}, "HL-60 [11]": {"test_system": "HL-60", "experiment": "Cell cycle arrest in human HL60 cells assessed as accumulation at G0/G1 phase at 0.5 uM after 24 hrs by propidium iodide staining-based FACS analysis (reference value: 39.80%)", "type": "functional"}, "HL-60 [12]": {"test_system": "HL-60", "experiment": "Induction of apoptosis in human HL60 cells assessed as caspase3 cleavage at 0.25 to 1 uM by Western blot analysis", "type": "functional, cell-based", "how_it_was_run": "(§4)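 HL-60 cells treated 24 h at the indicated concentrations, harvested, lysed (30 min on ice, 12,000 g spin), protein by Bradford; samples run on 10% SDS-PAGE, transferred to nitrocellulose, immunodetected by chemiluminescence.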"}, "Detroit 551": {"test_system": "Detroit 551", "experiment": "Cytotoxicity against human Detroit 551 cells after 48 hrs by MTT assay", "type": "cell-based", "conditions": "Detroit 551, 48 h", "how_it_was_run": "(§5)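 Detroit 551 normal skin cells and Hep 3B hepatoma cells grown in DMEM with 10% FBS, penicillin/streptomycin and 1% L-glutamine at 37 °C, 5% CO2. Log-phase cells treated with vehicle or a range of concentrations for 48 h. MTT reduction read at 570 nm. IC50 (50% proliferation inhibition) taken from 3 independent experiments.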"}, "[13]": {"experiment": "Cell cycle arrest in human H460 cells assessed as accumulation at sub G1 phase at 1 uM after 24 hrs by propidium iodide staining-based FACS analysis (reference value: 3.07%)", "type": "functional", "conditions": "NCI-H460", "how_it_was_run": "as §3"}, "HL-60 [14]": {"test_system": "HL-60", "experiment": "Decrease in CDK1 expression in human HL60 cells after 24 hrs by Western blot analysis", "type": "functional, cell-based", "how_it_was_run": "as §4"}, "HL-60 [15]": {"test_system": "HL-60", "experiment": "Cell cycle arrest in human HL60 cells assessed as accumulation at S phase at 1 uM after 24 hrs by propidium iodide staining-based FACS analysis (reference value: 49.69%)", "type": "functional"}, "HL-60 [16]": {"test_system": "HL-60", "experiment": "Increase in cyclin B1 expression in human HL60 cells at 0.25 to 1 uM after 24 hrs by Western blot analysis", "type": "functional, cell-based", "how_it_was_run": "as §4"}, "HL-60 [17]": {"test_system": "HL-60", "experiment": "Cytotoxicity against human HL60 cells after 48 hrs by MTT assay", "type": "functional, cell-based", "conditions": "HL-60, 48 h", "how_it_was_run": "as §1"}, "HL-60 [18]": {"test_system": "HL-60", "experiment": "Induction of apoptosis in human HL60 cells assessed as appearance of apoptotic bodies at 0.25 to 1 uM after 24 hrs by Hoechst 33258 staining-based microscopy", "type": "functional, cell-based", "how_it_was_run": "as §2"}, "HL-60 [19]": {"test_system": "HL-60", "experiment": "Induction of apoptosis in human HL60 cells assessed as appearance of nuclear fragmentation at 0.25 to 1 uM after 24 hrs by Hoechst 33258 staining-based microscopy", "type": "functional, cell-based", "how_it_was_run": "as §2"}, "NCI-H460 [20]": {"test_system": "NCI-H460", "experiment": "Increase in CDK1 expression in human H460 cells after 24 hrs by Western blot analysis", "type": "functional, cell-based", "how_it_was_run": "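H460 cells exposed 24 h at the indicated concentrations; lysates cleared at 12,000 g, protein quantified by Bradford, resolved on 10% SDS-polyacrylamide gels, blotted to nitrocellulose and detected by chemiluminescence.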"}, "[21]": {"experiment": "Cell cycle arrest in human H460 cells assessed as accumulation at G2/M phase at 2.5 uM after 24 hrs by propidium iodide staining-based FACS analysis (reference value: 10.73%)", "type": "functional", "conditions": "NCI-H460", "how_it_was_run": "as §3"}, "HL-60 [22]": {"test_system": "HL-60", "experiment": "Cell cycle arrest in human HL60 cells assessed as accumulation at G0/G1 phase at 0.25 uM after 24 hrs by propidium iodide staining-based FACS analysis (reference value: 39.80%)", "type": "functional"}, "[23]": {"experiment": "Cell cycle arrest in human H460 cells assessed as accumulation at sub G1 phase at 5 uM after 24 hrs by propidium iodide staining-based FACS analysis (reference value: 3.07%)", "type": "functional", "conditions": "NCI-H460", "how_it_was_run": "as §3"}, "[24]": {"experiment": "Cytotoxicity against human Hep3B cells after 48 hrs by MTT assay", "type": "functional, cell-based, Hep 3B2", "how_it_was_run": "as §5"}, "HL-60 [25]": {"test_system": "HL-60", "experiment": "Cell cycle arrest in human HL60 cells assessed as accumulation at sub G1 phase at 0.5 uM after 24 hrs by propidium iodide staining-based FACS analysis (reference value: 0.35%)", "type": "functional"}, "HL-60 [26]": {"test_system": "HL-60", "experiment": "Cell cycle arrest in human HL60 cells assessed as accumulation at G2/M phase at 0.5 uM after 24 hrs by propidium iodide staining-based FACS analysis (reference value: 10.51%)", "type": "functional"}}, "note": "Activity calls are given as the source filed them. The rule behind the calls is not given here."}
{"smiles": "COc1ccc(-c2cc(=O)[nH]c3cc4c(cc23)OCO4)c(OC)c1", "values": [{"measurement": "Activity", "setting": "HL-60 [1]", "value": 12.46, "unit": "%"}, {"measurement": "IC50", "setting": "SK-OV-3", "value": 400, "unit": "nM"}, {"measurement": "Activity", "setting": "HL-60 [2]", "value": "Active"}, {"measurement": "Activity", "setting": "[3]", "value": 54.4, "unit": "%"}, {"measurement": "Activity", "setting": "HL-60 [4]", "value": 46.76, "unit": "%"}, {"measurement": "Activity", "setting": "NCI-H460 [5]", "value": "Active"}, {"measurement": "Activity", "setting": "HL-60 [6]", "value": 13.88, "unit": "%"}, {"measurement": "IC50", "setting": "[7]", "value": 400, "unit": "nM"}, {"measurement": "Activity", "setting": "[8]", "value": 22.4, "unit": "%"}, {"measurement": "Activity", "setting": "[9]", "value": 68.2, "unit": "%"}, {"measurement": "Activity", "setting": "HL-60 [10]", "value": 30.16, "unit": "%"}, {"measurement": "Activity", "setting": "HL-60 [11]", "value": 44.82, "unit": "%"}, {"measurement": "Activity", "setting": "HL-60 [12]", "value": "Active"}, {"measurement": "IC50", "setting": "Detroit 551", "value": "> 25", "unit": "µM"}, {"measurement": "Activity", "setting": "[13]", "value": 10.8, "unit": "%"}, {"measurement": "Activity", "setting": "HL-60 [14]", "value": "Dose-dependent effect"}, {"measurement": "Activity", "setting": "HL-60 [15]", "value": 46.99, "unit": "%"}, {"measurement": "Activity", "setting": "HL-60 [16]", "value": "Active"}, {"measurement": "IC50", "setting": "HL-60 [17]", "value": 400, "unit": "nM"}, {"measurement": "Activity", "setting": "HL-60 [18]", "value": "Active"}, {"measurement": "Activity", "setting": "HL-60 [19]", "value": "Active"}, {"measurement": "Activity", "setting": "NCI-H460 [20]", "value": "Dose-dependent effect"}, {"measurement": "Activity", "setting": "[21]", "value": 71.6, "unit": "%"}, {"measurement": "Activity", "setting": "HL-60 [22]", "value": 41.36, "unit": "%"}, {"measurement": "Activity", "setting": "[23]", "value": 11.2, "unit": "%"}, {"measurement": "IC50", "setting": "[24]", "value": 1000, "unit": "nM"}, {"measurement": "Activity", "setting": "HL-60 [25]", "value": 27.86, "unit": "%"}, {"measurement": "Activity", "setting": "HL-60 [26]", "value": 25.02, "unit": "%"}]}
